Legend:
Rattus norvegicus [1] = experiment: Toxicity in Sprague-Dawley rat assessed as liver weight measured per 100 g of body weight at 200 mg/kg, po after 7 days (reference value: 3.3 g); type: organism-based; design: dose 200 mg/kg, route oral; conditions: in vivo, 168 h
Rattus norvegicus [2] = experiment: Toxicity in Sprague-Dawley rat assessed as increase in body weight at 200 mg/kg, po after 7 days relative to control; type: organism-based; design: dose 200 mg/kg, route oral; conditions: in vivo, 168 h
[3] = Antitumor activity against Sprague-Dawley rat mammary tumor cells assessed as increase in apoptotic index at 200 mg/kg, po after 7 days by TUNEL assay relative to control; type: functional
How it was run: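 Female Sprague Dawley rats with N-methyl-nitrosourea-induced mammary cancers (about 200 mm²) were given the retinoid in Teklad diet for 7 days. BrdU was injected 2 h before CO₂ euthanasia. Cancers were excised and fixed in 10% formalin. Each index is the ratio of treated to vehicle-fed animals.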

Rattus norvegicus [4] = experiment: Toxicity in 216 days old Sprague-Dawley rat assessed as increase in serum triglyceride level at 200 mg/kg, po administered with diet after 7 days relative to control; type: organism-based; design: dose 200 mg/kg, route oral; conditions: in vivo, 168 h
Rattus norvegicus [5] = experiment: Toxicity in 50 days old Sprague-Dawley rat assessed as increase in serum triglyceride level at 200 mg/kg, po administered with diet after 7 days relative to control; type: organism-based; design: dose 200 mg/kg, route oral; conditions: in vivo, 168 h

Row | SMILES | Activity (Rattus norvegicus [1]) | Activity (Rattus norvegicus [2]) | Activity [3] | Activity (Rattus norvegicus [4]) | Activity (Rattus norvegicus [5])
1 | CC(=C/C=C/C(C)=C/C(=O)O)/C=C1\CC[C@@H](C)c2ccccc21 | 4.2 g | 3% | 150% |  | 
2 | CC(=C/C=C/C(C)=C/C(=O)O)/C=C1\CC[C@H](C)c2ccccc21 | 3.8 g | 3% | 300% | 175% | 
3 | CC(=C/C=C/C(C)=C/C(=O)O)/C=C1\CCC(C)c2ccccc21 (racemic) |  | 3% | 300% | 370% | 566%
4 | CC1=C(/C=C/C(C)=C\C=C\C(C)=C\C(=O)O)C(C)(C)CCC1 [ALITRETINOIN] |  | 3% |  |  | 
5 | C=C(c1ccc(C(=O)O)cc1)c1cc2c(cc1C)C(C)(C)CCC2(C)C [BEXAROTENE] |  | 3% |  |  | 
6 | CC(=C/C=C/C(C)=C/C(=O)O)/C=C1\CCCc2ccccc21 [UAB-30] |  | 3% | 33% |  | 

Reference: ChEMBL document CHEMBL3098106 (Bioorg Med Chem, 2014)
